Source: ChEMBL document CHEMBL5532752, “Integrating a quinone substructure into histone deacetylase inhibitors to cope with Alzheimer's disease and cancer” (RSC Med Chem, 2024)
Active and inactive are the calls of the source. The rule behind the calls is not given here.

Experiments:
SH-SY5Y [1] = experiment: Induction of cell cycle arrest in human SH-SY5Y cells assessed as accumulation of cells at sub-G1 phase at 1 to 10 uM incubated for 72 hrs by propidium iodide staining based flow cytometry; type: functional; settings: dose 1-10 µM
How it was run: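 SH-SY5Y exposed to 1 or 10 μM for 72 h, collected, fixed in 70% ice-cold ethanol, stained with propidium iodide-containing cell-cycle reagent 30 min in the dark at room temperature, and analysed by flow cytometry for G0/G1, S, G2/M and sub-G1 fractions; one-way ANOVA, Bonferroni.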

SH-SY5Y [2] = experiment: Induction of apoptosis in human SH-SY5Y cells assessed as increase in caspase-3 activity at 1 uM incubated for 72 hrs by colorimetric assay relative to control; type: functional
How it was run: (§1)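 Cells treated 72 h, collected, PBS-rinsed, lysed on ice 10 min; protein quantified by Bradford. Lysates incubated 2 h at 37 °C with 2× reaction buffer containing 10 mM dithiothreitol and DEVD-pNA caspase-3 substrate. Free pNA read by absorbance at 405 nm; activity expressed as fold over untreated cells. At least 3 independent experiments.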

SH-SY5Y [3] = experiment: Cytotoxicity against human SH-SY5Y cells assessed as reduction in cell viability pretreated with SFN followed by compound treatment by MUH reagent based spectrophotometric analysis; type: functional
SH-SY5Y [4] = experiment: Induction of apoptosis in human SH-SY5Y cells assessed as increase in PARP cleavage by measuring decrease in PARP protein expression at 10 uM incubated for 72 hrs by flow cytometry relative to control; type: functional; parameters: scale not given: the % may be the effect or the level left
How it was run: (§2)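 SH-SY5Y cells, cultured in DMEM with 10% FBS at 37 °C and 5% CO2, were treated for 72 h. Cells were fixed in 4% paraformaldehyde and permeabilized with 90% cold methanol. They were stained with anti-PARP (1:100) and then an Alexa Fluor 488 secondary (1:200). Mean fluorescence intensity was read by flow cytometry and expressed as fold change versus control cells.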

SH-SY5Y [5] = experiment: Cytotoxicity against human SH-SY5Y cells assessed as reduction in cell viability at 1 uM pretreated with antioxidant, NAC for 1 hr followed by incubation with drug for 24 hrs by MUH reagent based spectrophotometric analysis; type: functional
How it was run: (§3)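 SH-SY5Y pretreated 1 h with 2 mM NAC, then exposed to compound at 1 or 10 μM for 24 h. Viability read by MUH hydrolysis (0.01 mg/mL, 30 min, 37 °C; ex 330/em 450 nm) as percent of untreated cells; two-way ANOVA with Tukey post hoc.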

SH-SY5Y [6] = experiment: Cytotoxicity against human SH-SY5Y cells assessed as reduction in cell viability at 10 uM pretreated with antioxidant, NAC for 1 hr followed by incubation with drug for 24 hrs by MUH reagent based spectrophotometric analysis; type: functional; how it was run: as §3
SH-SY5Y [7] = experiment: Induction of apoptosis in human SH-SY5Y cells assessed as increase in caspase-3 activity at 10 uM incubated for 72 hrs by colorimetric assay relative to control; type: functional; how it was run: as §1
SH-SY5Y [8] = experiment: Induction of apoptosis in human SH-SY5Y cells assessed as increase in PARP cleavage by measuring decrease in PARP protein expression at 1 uM incubated for 72 hrs by flow cytometry relative to control; type: functional; parameters: scale not given: the % may be the effect or the level left; how it was run: as §2
SH-SY5Y [9] = experiment: Induction of cell cycle arrest in human SH-SY5Y cells assessed as proportion of cells at sub-G1 phase at 1 uM incubated for 72 hrs by propidium iodide staining based flow cytometry (reference value: 5.56%)
HepG2 = experiment: Cytotoxicity against human HepG2 cells assessed as cell viability upto 10 uM incubated for 24 hrs by MTT assay; type: toxicity, cell-based; settings: hepg2, 24 h
How it was run: (§4)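 HepG2 in MEM with 10% FBS, plated 1.5 × 10⁴ cells/well; after 24 h exposed to 0.010–100 μM compound or vehicle for 24 h. MTT (0.2 mg/mL in PBS) for 2 h at 37 °C, formazan dissolved in DMSO, absorbance at 570 nm. Viability relative to vehicle controls, mean ± SD, n = 4.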

[10] = Cytotoxicity against human HepG2 cells assessed as reduction in cell viability incubated for 24 hrs by MTT assay; type: toxicity, cell-based; how it was run: as §4
Neurosphere [11] = experiment: Neuroprotective activity against C57BL/6N mouse neurosphere assessed as increase in NPCs spontaneous differentiation by measuring decrease in Nestin-positive cells at 2.5 to 5 uM measured after 7 days by immunofluorescence analysis; type: functional, cell-based; settings: dose 2.5-5 µM, time 7.0 day
How it was run: (§5)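 Thirty 7-day neurospheres plated on Matrigel-coated coverslips with 2.5 or 5 μM compound or DMSO, differentiated 7 days, fixed in 4% PFA, immunostained for Nestin, DCX, Olig2 or GFAP with Alexa 555 secondaries, DAPI counterstain. Intensity index = marker-positive intensity / total DAPI intensity; mean ± SD of 3 fields per condition.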

Neurosphere [12] = experiment: Toxicity against C57BL/6N mouse neurosphere at 25 to 50 uM measured after 7 days by bright filed microscopy; type: tissue-based; settings: in vitro, 168 h
How it was run: (§6)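 Neurospheres from sub-ventricular zone of 8-month-old male C57BL/6N mice, dissociated with Accutase, plated as single cells 5 × 10³/well in suspension in EGF/FGF2/N2/B27 medium with 2.5–50 μM compound or DMSO for 7 days. Daily brightfield live imaging; sphere count and total area per image, aggregates >400 μm² only.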

Neurosphere [13] = experiment: Neuroprotective activity against C57BL/6N mouse neurosphere assessed as effect on neurospheres size at 2.5 to 5 uM measured after 7 days by bright field microscopy; type: functional, tissue-based; settings: dose 2.5-5 µM, time 7.0 day; how it was run: as §6
SH-SY5Y [14] = experiment: Potentiation of H2O2-induced cytotoxicity in human SH-SY5Y cells assessed as cell viability at 50 uM pretreated for 24 hrs followed by incubation for 1 hr with H2O2 and incubated in drug-free medium for 22 hrs by MUH reagent based spectrophotometric analysis (reference value: 50.8%); type: functional; settings: time 25 hrs, read-out: Activity
Neurosphere [15] = experiment: Neuroprotective activity against C57BL/6N mouse neurosphere assessed as increase in NPCs spontaneous differentiation by measuring increase in DCX-positive cells at 2.5 to 5 uM measured after 7 days by immunofluorescence analysis; type: functional, cell-based; settings: dose 2.5-5 µM, time 7.0 day; how it was run: as §5
SH-SY5Y [16] = experiment: Neuroprotective activity against H2O2-induced cytotoxicity in human SH-SY5Y cells assessed as increase in cell viability at 1 to 50 uM pretreated for 24 hrs followed by incubation for 1 hr with H2O2 and incubated in drug-free medium for 22 hrs by MUH reagent based spectrophotometric analysis; type: functional; settings: dose 1-50 µM, time 25.0 hrs
How it was run: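 SH-SY5Y pretreated 24 h with 1, 10 or 50 μM compound, exposed 1 h to H2O2, then 22 h recovery in drug-free complete medium. H2O2 level printed as 300 μM in methods but 600 μM in figure legend. Viability by MUH fluorescence (ex 330/em 450 nm) vs untreated cells; one-way ANOVA, Tukey.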

Neurosphere [17] = experiment: Neuroprotective activity against C57BL/6N mouse neurosphere assessed as increase in NPC proliferation by measuring increase in neurospheres number at 2.5 to 5 uM measured after 7 days by bright field microscopy; type: functional, tissue-based; settings: dose 2.5-5 µM, time 7.0 day; how it was run: as §6

SMILES | Activity (SH-SY5Y [1]) | fold change (FC) (SH-SY5Y [2]) | Activity (SH-SY5Y [3]) | Activity (SH-SY5Y [4]) [%] | Activity (SH-SY5Y [5]) | Activity (SH-SY5Y [6]) | fold change (FC) (SH-SY5Y [7]) | Activity (SH-SY5Y [8]) [%] | Activity (SH-SY5Y [9]) [%] | Activity (HepG2) | IC50 at 24 h [10] [µM] | Activity (Neurosphere [11]) | Activity (Neurosphere [12]) | Activity (Neurosphere [13]) | viability at 50 µM (SH-SY5Y [14]) [%] | Activity (Neurosphere [15]) | Activity (SH-SY5Y [16]) | Activity (Neurosphere [17])
CC1=C(NCc2ccc(C(=O)Nc3ccccc3N)cc2)C(=O)c2ccccc2C1=O | Active | 1.2 | Active | 56.81 | inactive | Active | 1.7 | 44.81 | 28.03 | – | – | – | – | – | – | – | – | –
CC1=C(NCCCCNC(=O)CS)C(=O)c2ccccc2C1=O | – | – | – | – | – | – | – | – | – | Non-Toxic | 25.5 | Active | Toxic | inactive | 28.2 | Active | inactive | Active
